Test results from ChEMBL document CHEMBL1138356, “Design and synthesis of human immunodeficiency virus entry inhibitors: sulfonamide as an isostere for the alpha-ketoamide group” (J Med Chem, 2007).

Columns and labels:
[1] = test system: Human immunodeficiency virus 1; test: Antiviral activity against HIV1 pseudovirus in U87 cells expressing CD4 and CCR5 after 72 hrs by M33 pseudotyped assay; type: functional, organism-based, U-87MG ATCC; details: Human immunodeficiency virus 1, U-87 MG
In short: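 M33 pseudotyped viral attachment assay giving IC50 values. Specificity for HIV was judged by counter-screening against AMLV-pseudotyped virus at concentrations above 100× the M33 IC50.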

[2] = Cytotoxicity against human U87 cells expressing CD4 and CXCR4; type: cell-based, U-87MG ATCC

Compound | IC50 [1] | CC50 [2]
COc1cccc2[nH]cc(S(=O)(=O)N3CCN(C(=O)c4ccccc4)C[C@H]3C)c12 | 4.2 µM | > 40 µM
COC(=O)[C@@H]1CN(C(=O)c2ccccc2)CCN1S(=O)(=O)c1c[nH]c2ncccc12 | > 20 µM | > 40 µM
C[C@@H]1CN(S(=O)(=O)c2c[nH]c3ncccc23)CCN1C(=O)c1ccccc1 | 13 µM | > 40 µM
C[C@@H]1CN(C(=O)c2ccccc2)CCN1S(=O)(=O)c1c[nH]c2ccccc12 | 0.43 µM | > 40 µM
COc1ncc(OC)c2c(C(=O)C(=O)N3CCN(C(=O)c4ccccc4)CC3)c[nH]c12 | 0.026 µM | > 40 µM
C[C@@H]1CN(C(=O)c2ccccc2)CCN1S(=O)(=O)c1c[nH]c2c(C#N)cc(F)cc12 | 10 µM | > 40 µM
C[C@@H]1CN(C(=O)c2ccccc2)CCN1S(=O)(=O)c1c[nH]c2c(-n3nccn3)ccc(F)c12 | 0.2 µM | > 40 µM
C[C@H]1CN(S(=O)(=O)c2c[nH]c3ncccc23)CCN1C(=O)c1ccccc1 | > 20 µM | > 40 µM
CC[C@@H]1CN(C(=O)c2ccccc2)CCN1S(=O)(=O)c1c[nH]c2ncccc12 | 16 µM | > 40 µM
C[C@@H]1CN(C(=O)c2cc3ccccc3o2)CCN1S(=O)(=O)c1c[nH]c2ncccc12 | 3 µM | > 40 µM
C[C@@H]1CN(C(=O)c2ccccn2)CCN1S(=O)(=O)c1c[nH]c2ncccc12 | 3.3 µM | > 40 µM
C[C@@H]1CN(C(=O)c2csc(N)n2)CCN1S(=O)(=O)c1c[nH]c2ncccc12 | 0.52 µM | > 40 µM
C[C@@H]1CN(C(=O)c2cccc(Cl)c2)CCN1S(=O)(=O)c1c[nH]c2ncccc12 | 8.4 µM | > 40 µM
C[C@@H]1CN(C(=O)c2cnccn2)CCN1S(=O)(=O)c1c[nH]c2ncccc12 | 9.1 µM | > 40 µM
Cc1ccc(C(=O)N2CCN(S(=O)(=O)c3c[nH]c4ncccc34)[C@H](C)C2)s1 | 2.3 µM | > 40 µM
CC1(C)CN(C(=O)c2ccccc2)CCN1S(=O)(=O)c1c[nH]c2ncccc12 | > 20 µM | > 40 µM

Compound | IC50 [1] | CC50 [2]
C[C@@H]1CN(C(=O)c2csc(Br)n2)CCN1S(=O)(=O)c1c[nH]c2ncccc12 | 0.42 µM | > 40 µM
C[C@@H]1CN(C(=O)c2ccccc2)CCN1S(=O)(=O)c1c[nH]c2cccc(F)c12 | 0.2 µM | > 40 µM
C[C@@H]1CN(C(=O)c2ccccc2)CCN1S(=O)(=O)c1c[nH]c2c(F)ccc(F)c12 | 0.37 µM | > 40 µM
NC(=O)[C@@H]1CN(C(=O)c2ccccc2)CCN1S(=O)(=O)c1c[nH]c2ncccc12 | > 20 µM | > 40 µM
NC(=O)[C@H]1CN(C(=O)c2ccccc2)CCN1S(=O)(=O)c1c[nH]c2ncccc12 | > 20 µM | > 40 µM
C[C@@H]1CN(C(=O)c2ccccc2)CCN1S(=O)(=O)c1c[nH]c2c(F)c(F)c(F)c(F)c12 | 4.7 µM | > 40 µM
O=C(c1ccccc1)N1CCN(S(=O)(=O)c2c[nH]c3ncccc23)CC1 | 22 µM | > 40 µM
O=C(C(=O)N1CCN(C(=O)c2ccccc2)CC1)c1c[nH]c2ncccc12 | 0.52 µM | > 40 µM
C[C@@H]1CN(C(=O)c2ccccc2)CCN1S(=O)(=O)c1c[nH]c2ccc(C#N)cc12 | > 20 µM | > 40 µM
COc1ncc(OC)c2c(C(=O)C(=O)N3CCN(C(=O)c4ccccc4)C[C@H]3C)c[nH]c12 | 0.005 µM | > 40 µM
COc1cc2c(S(=O)(=O)N3CCN(C(=O)c4ccccc4)C[C@H]3C)c[nH]c2cn1 | 9.2 µM | > 40 µM
Cc1csc(C(=O)N2CCN(S(=O)(=O)c3c[nH]c4ncccc34)[C@H](C)C2)c1 | 1.9 µM | > 40 µM
C[C@@H]1CN(C(=O)c2ccn(C)n2)CCN1S(=O)(=O)c1c[nH]c2ncccc12 | 2.4 µM | > 40 µM
C[C@@H]1CN(C(=O)c2ccccc2)CCN1C(=O)C(=O)c1c[nH]c2ncccc12 | 0.03 µM | > 40 µM
COCc1cn(-c2ncc(F)c3c(S(=O)(=O)N4CCN(C(=O)c5ccccc5)CC4C)c[nH]c23)nn1 (racemic) | 0.58 µM | > 40 µM

Now from value to molecule, other results behind:

IC50 [1] | Compound | CC50 [2]
0.15 µM | C[C@@H]1CN(C(=O)c2ccccc2)CCN1S(=O)(=O)c1c[nH]c2c(-n3ccnn3)ccc(F)c12 | > 40 µM
0.25 µM | C[C@@H]1CN(C(=O)c2ccccc2)CCN1S(=O)(=O)c1c[nH]c2c(-n3cc(CO)nn3)nccc12 | > 40 µM
0.86 µM | C[C@@H]1CN(C(=O)c2ccccc2)CCN1S(=O)(=O)c1c[nH]c2ncccc12 | > 40 µM
0.5 µM | C[C@@H]1CN(C(=O)c2ccccc2)CCN1S(=O)(=O)c1c[nH]c2c(-n3cncn3)ccc(F)c12 | > 40 µM
0.08 µM | C[C@@H]1CN(C(=O)c2ccccc2)CCN1S(=O)(=O)c1c[nH]c2c(-n3ccnc3)nccc12 | > 40 µM
0.62 µM | C[C@@H]1CN(C(=O)c2ccccc2)CCN1S(=O)(=O)c1c[nH]c2c(-n3nccn3)ncc(F)c12 | > 40 µM
0.036 µM | C[C@@H]1CN(C(=O)c2ccccc2)CCN1S(=O)(=O)c1c[nH]c2c(-n3ccnc3)ncc(F)c12 | > 40 µM
0.007 µM | C[C@@H]1CN(C(=O)c2ccccc2)CCN1S(=O)(=O)c1c[nH]c2c(-n3ccnn3)ncc(F)c12 | > 40 µM
> 20 µM | C[C@H]1CN(C(=O)c2ccccc2)CCN1S(=O)(=O)c1c[nH]c2ncccc12 | > 40 µM
0.027 µM | C[C@@H]1CN(C(=O)c2ccccc2)CCN1S(=O)(=O)c1c[nH]c2c(-n3ccnn3)nccc12 | > 40 µM
0.15 µM | C[C@@H]1CN(C(=O)c2ccccc2)CCN1S(=O)(=O)c1c[nH]c2c(-n3cncn3)nccc12 | > 40 µM
3.6 µM | C[C@@H]1CN(C(=O)c2ccccc2)CCN1S(=O)(=O)c1c[nH]c2ccc(F)cc12 | > 40 µM
0.24 µM | C[C@@H]1CN(C(=O)c2ccccc2)CCN1S(=O)(=O)c1c[nH]c2c(-n3cc(CF)nn3)nccc12 | > 40 µM
11 µM | CC1CN(C(=O)c2ccccc2)CCN1S(=O)(=O)c1c[nH]c2c(Cl)nccc12 (racemic) | > 40 µM
0.2 µM | CC1CN(C(=O)c2ccccc2)CCN1S(=O)(=O)c1c[nH]c2c(-n3cncn3)nccc12 (racemic) | > 40 µM
1.1 µM | CC1CN(C(=O)c2ccccc2)CCN1S(=O)(=O)c1c[nH]c2c(-n3cc(CN(C)C)nn3)nccc12 (racemic) | > 40 µM
0.86 µM | Cc1cn(-c2nccc3c(S(=O)(=O)N4CCN(C(=O)c5ccccc5)CC4C)c[nH]c23)nn1 (racemic) | > 40 µM
0.14 µM | CC1CN(C(=O)c2ccccc2)CCN1S(=O)(=O)c1c[nH]c2c(-c3cc[nH]n3)nccc12 (racemic) | > 40 µM
0.64 µM | CC1CN(C(=O)c2ccccc2)CCN1S(=O)(=O)c1c[nH]c2c(-c3cccnc3)nccc12 (racemic) | > 40 µM
0.5 µM | CC1CN(C(=O)c2ccccc2)CCN1S(=O)(=O)c1c[nH]c2c(-c3nccs3)nccc12 (racemic) | > 40 µM
> 40 µM | COc1cc2c(S(=O)(=O)N3CCN(C(=O)c4ccccc4)CC3C)c[nH]c2cn1 (racemic) | > 40 µM
0.3 µM | CC1CN(C(=O)c2ccccc2)CCN1S(=O)(=O)c1c[nH]c2c(-n3cccn3)nccc12 (racemic) | > 40 µM
0.08 µM | CC1CN(C(=O)c2ccccc2)CCN1S(=O)(=O)c1c[nH]c2c(-n3cncn3)ncc(F)c12 (racemic) | > 40 µM
> 40 µM | CC1CN(C(=O)c2ccccc2)CCN1S(=O)(=O)c1c[nH]c2c(Cl)nc(Cl)cc12 (racemic) | > 40 µM
0.16 µM | CC1CN(C(=O)c2ccccc2)CCN1S(=O)(=O)c1c[nH]c2c(-n3ccnc3)nccc12 (racemic) | > 40 µM
0.5 µM | CC1CN(C(=O)c2ccccc2)CCN1S(=O)(=O)c1c[nH]c2c(-c3ccnc(N)n3)nccc12 (racemic) | > 40 µM
1.24 µM | CC1CN(C(=O)c2ccccc2)CCN1S(=O)(=O)c1c[nH]c2c(-c3ncon3)nccc12 (racemic) | > 40 µM
0.24 µM | Cc1ncn(-c2nccc3c(S(=O)(=O)N4CCN(C(=O)c5ccccc5)CC4C)c[nH]c23)n1 (racemic) | > 40 µM
